# Fibroblast inh: blocks proliferation of human lung fibroblasts. viability, % at 10 µM. LL 47 human lung fibroblast viability, ATP luminescence; hits give low values. AID 719. 85,000 compounds, 1.1% hits;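 active means viability at or below 50% in the single dose screen; inactive means viability above 50%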;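 further: compound exposure lasted 72 h before the ATP readout; 100% = median luminescence of untreated cell-only wells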
#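 Material: Human LL 47 lung fibroblast cells | Input: 1,150 cells/well | Buffer or medium: IMEM plus 15% FBS | Compound dosing: 0.1% DMSO in all compound wells | Times: Overnight cell rest, 72 h compound treatment at 37 °C | Signal: CellTiter-Glo luminescence measuring cellular ATP | Measure: % viability versus median cells-only luminescence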
# HUVEC prolif 384: inhibitors of human endothelial cell proliferation; HUVEC proliferation, CellTiter-Glo luminescence, 72 h; hits give low values; AID 648; 86,000 compounds, 1.1% hits; viability, % at 10 µM (by protocol);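 active means viability at or below 30%; inactive means viability above 30%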;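 further: 100% = median luminescence of DMSO-only cell control wells on each plate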
# H69AR growth 86K: growth inhibitors of human H69AR lung tumor cells; AID 598; H69AR lung tumor viability, ATP luminescence, 72 h; hits give low values; viability, % at 10 µM; 85,000 compounds, 6% hits;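 active means viability at or below 40%; inactive means viability above 40%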;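 further: multidrug resistant small cell line overexpressing MRP-1 efflux transporter; 100% = mean luminescence of untreated control wells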
# Jurkat tox 60K: cytotoxicity toward Jurkat cells | Jurkat E6.1 viability, ATP luminescence, 48 h | inhibition, % at 4 µM | 56,000 compounds, 1.2% hits;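 active means inhibition above the mean inhibition of all tested compounds plus 3 SD, cut at about 28% in these data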
# Numbers without * were called inactive; nt = not tested or not shown. The list is not random: actives were taken first. Their share in the collection is about 6.4%.
SMILES,Fibroblast inh,HUVEC prolif 384,H69AR growth 86K,Jurkat tox 60K
Cc1ccc(C(C(=O)NCc2ccccc2)N(C(=O)c2csnn2)c2cccc3ccccc23)o1 (configuration not stated),95,95,62,nt
COc1cc(/C=N/n2cnnc2)ccc1OCc1ccc(C)cc1,109,97,76,nt
O=C(N/N=C/c1ccc(N2CCOCC2)o1)c1cccc(F)c1,97,91,101,nt
CCOC(=O)COn1c2c(c3c4no[n+]([O-])c4ccc31)CCCC2,105,92,nt,5
Cc1nc(NNC(=O)c2ccc([N+](=O)[O-])cc2)cc(-c2ccccc2)n1,97,98,88,nt
O=C(NCc1nc2ccccc2[nH]1)c1cccs1,109,108,98,-4
Cc1ccc(NC(=O)N2CCCN(Cc3ccc(F)cc3)C2)cc1C,nt,38,28*,11
Cc1ccc2oc(-c3ccccc3)nc2c1,93,96,97,nt
O=C(CCC1CCCC1)Nc1ccc(Br)cn1,106,92,88,-4
CSC1=C(C#N)C(C)CC(=O)N1 (configuration not stated),106,101,105,nt
Cn1c(=O)c2c(nc(NCc3ccc4c(c3)OCO4)n2Cc2ccccc2)n(C)c1=O,97,89,29*,nt
Cc1cccc(NC(=O)c2c(O)c3cccc4c3n(c2=O)CCC4)n1,100,103,85,-5
N#CC1=C(N)SC(N)=C(C#N)C1Cc1ccccc1,94,73,17*,5
CCCCN(CCCC)c1cc(C)nc(-c2ccccc2O)n1,91,130,69,nt
COC(=O)Nc1ccc(S(=O)(=O)N2CCCCCC2)cc1,90,80,75,1
O=C(C1c2ccccc2Oc2ccccc21)N1CCN(c2ccc(Cl)cc2)CC1,87,82,39*,nt
Cc1cc(C(=O)O)c2ccccc2n1,101,98,101,nt
CC(Oc1ccc(Cl)cc1Cl)C(=O)Nc1ccncc1 (configuration not stated),83,81,34*,44*
COc1ccccc1Nc1nc(N)nc(-c2cc3ccccc3o2)n1,104,94,10*,2
COc1ccccc1-c1cc(C(F)(F)F)nc(S(=O)(=O)CCCC(=O)N2CCCCC2C)n1 (configuration not stated),nt,nt,nt,58*
CCCCOC(=O)C(C)c1c(C)[nH]c(=S)[nH]c1=O (configuration not stated),104,98,96,nt
CC(C)c1ccc(NC(=O)CSc2nc3c(c(=O)[nH]2)CCC3)cc1,93,91,108,8
NC(=O)c1c(NC(=O)c2cc3ccccc3o2)sc2c1CCC2,82,62,24*,-6
COCC(C)n1c(-c2ccc3c(c2)NC(=O)CO3)csc1=Nc1ccc(OC(F)F)cc1 (configuration not stated),99,94,82,nt
O=C(COc1ccc(S(=O)(=O)N2CCOCC2)cc1)Nc1ccc(Cl)c(C(F)(F)F)c1,59,52,25*,23
SMILES,Fibroblast inh,HUVEC prolif 384,H69AR growth 86K,Jurkat tox 60K
O=C(Nc1ccc(Cl)cc1)Nc1ccc2c(c1)N1CCN=C1S2,102,62,35*,10
COc1ccc(-c2oc(NC(=O)CCl)c(C#N)c2-c2ccc(OC)cc2)cc1,26*,4.3*,1.8*,nt
CCOc1ccc2nc(NC(=O)Cn3cnc4c3c(=O)n(C)c(=O)n4C)sc2c1,104,97,91,-3
Cc1ccc(Cl)cc1N1CCN(CC(=O)Nc2ccc(CN3CCCCC3)cc2)CC1,28*,8.2*,2.9*,nt
Cc1nn(Cc2n[nH]c(=S)n2Cc2ccccc2)c(C)c1Cl,97,89,84,nt
COC(=O)c1ccc(/C(O)=C(\C#N)c2nc3ccccc3s2)cc1,94,50,32*,1
O=CNc1ccc(S(=O)(=O)NCc2ccccc2)cc1,98,100,94,nt
CCCCn1c(SCc2nc3ccccc3s2)nc2cc(S(N)(=O)=O)ccc21,93,78,16*,nt
CC1(C)Cc2c(cnn2-c2ccccc2)-c2c1c1ccccc1n2CC(O)CBr (configuration not stated),82,58,16*,nt
CC1CCN(S(=O)(=O)c2cccc(C(=O)O)c2)CC1,104,92,100,nt
COC(=O)C1(CCSC)NC(c2ccco2)C2C(=O)N(C)C(=O)C21 (configuration not stated),97,90,nt,1
O=C(Nc1ccccc1)c1ccc(S(=O)(=O)NCc2ccco2)cc1,98,105,91,11
Cc1c(NC(=O)c2cc3nc(-c4ccccc4)cc(C)n3n2)c(=O)n(-c2ccccc2)n1C,95,93,86,4
Cc1cc(=O)oc2cc(OCC(=O)NCCc3nc4ccccc4[nH]3)ccc12,nt,nt,nt,-13
COC(=O)[C@H](C)NC(=O)Nc1cc(Cl)ccc1C,103,95,95,nt
CCN(CC)CCCN(Cc1cc2ccc(C)c(C)c2[nH]c1=O)C(=O)NC1CCCCC1,89,71,78,nt
O=C(CSc1nnc(Nc2ccccc2F)s1)NCc1ccco1,99,92,71,nt
CCN(c1ccccc1)S(=O)(=O)c1ccc(N)c(OC)c1,72,55,17*,nt
Cc1cccc(N(C)c2cc(C)nc3nc(C)nn23)c1,95,102,23*,9
CC(=O)C1=C(c2ccccc2)NC(=O)NC1c1ccccc1OCC(=O)NCc1ccccc1 (configuration not stated),95,99,44,nt
Cc1cc(NC(=O)CSc2nc3c(c(=O)n(C)c(=O)n3C)n2C(C)C)no1,97,100,90,2
Nc1c(C(=O)NCCN2CCOCC2)c2nc3ccccc3nc2n1-c1ccc2c(c1)OCO2,75,85,36*,-12
COc1ccc2[nH]c(=O)c(CN(Cc3cccs3)S(=O)(=O)c3cccc4nsnc34)cc2c1,83,74,3.0*,-3
COc1ccc(C(=O)N2CCN(c3cccc(Cl)c3)CC2)c(OC)c1,91,57,15*,56*
CCOC(=O)NC1(NCc2ccccc2)Oc2ccccc2O1,94,77,19*,16
SMILES,Fibroblast inh,HUVEC prolif 384,H69AR growth 86K,Jurkat tox 60K
Cc1c(C(=O)OCC(C)C)[nH]c2c1C(=O)CC(c1ccco1)C2 (configuration not stated),51,44,17*,99*
Cc1ccc(C(=O)Nc2ccc3cn[nH]c3c2)cc1S(=O)(=O)N1CCCCC1,93,99,30*,nt
CCCCCCn1cnc2c(c1=O)c1nc3ccccc3nc1n2/N=C/c1ccco1,97,74,85,1
CCC(Sc1nc2cc3c(cc2c(=O)n1Cc1ccco1)OCO3)C(=O)Nc1ccccc1OC (configuration not stated),55,25*,7.6*,nt
Cc1cc(N(C)Cc2ccccc2)nc(-c2ccccc2)n1,80,63,24*,nt
CCN(/N=C/c1cccs1)c1cc(=O)n(C)c(=O)[nH]1,103,35,96,nt
O=C(CSc1nnc(CNC(=O)c2cccs2)o1)Nc1cccc(C(F)(F)F)c1,92,88,91,nt
COCc1c(C(=O)OCc2nc(N)nc(Nc3ccccc3C)n2)oc2ccccc12,nt,nt,nt,2
COc1ccc(OC)c(-c2csc(N(Cc3ccco3)C(=O)c3cccs3)n2)c1,98,92,8.8*,2

# Compound activity: PubChem, several laboratories
